Measured values: publication PMC9067284 (RSC Advances, 2019)

Key:
[1] = molecular target: T1, PDK3 (Homo sapiens, UniProt Q15120); test: Fluorescence quenching binding study with purified PDK3
How it was run: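 Intrinsic tryptophan fluorescence quenching of refolded His-tagged human PDK3 (4 μM) at 25 ± 0.1 °C in 50 mM Tris pH 8.0. Test compounds come from 10–30 mM DMSO stocks and are titrated at 0.1–4.0 μM or 2–12 μM. Excitation 280 nm, emission 300–400 nm, blank subtracted, triplicates averaged. Ka and number of sites come from a modified Stern–Volmer plot.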

[2] = molecular target: T1, PDK3; test: Isothermal titration calorimetry of PDK3 with EA; assay type: binding; settings: ITC, 25 °C, four-site model
How it was run: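 VP-ITC at 25 °C with PDK3 (30 μM) in the cell and 1% v/v DMSO added to the protein. Test compound is injected from the syringe: a 2 μl first injection, then 10 μl injections at 300 s intervals, stirring at 320 rpm. Heat of dilution is subtracted. The isotherm is fitted to a four-set-of-sites model for Ka, n, ΔH and ΔS.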

[3] = molecular target: T1, PDK3; test: Enzyme inhibition assay; assay type: biochemical
How it was run: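 Recombinant full-length human PDK3, His-tagged, expressed in E. coli BL21 Gold, purified from inclusion bodies by Ni-NTA and refolded by dialysis. Enzyme 5 μM with 200 μM ATP and test compound 0–30 μM, 15–20 min at 25 °C in 50 mM Tris, 100 mM NaCl, pH 8.0. Released phosphate read by malachite green at 620 nm against a 0.0–8 nmol phosphate standard curve. Triplicates, at least three independent experiments.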

[4] = tested on: HepG2 cells; test: Cell proliferation MTT assay, HepG2; assay type: cell-based; settings: Homo sapiens, HepG2, 48 h, read-out: IC50, cell growth inhibition
How it was run: (§1)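 Cells at 37 °C, 5% CO2: A549 in F12K medium; HepG2 and HEK293 in DMEM with 10% heat-inactivated FBS and 1% penicillin-streptomycin; kept under 30 passages. Test compound at 0–250 μM for 48 h in 200 μl, then MTT with absorbance at 570 nm. Viability is given as % of untreated control and plotted against concentration. Doxorubicin is the positive control.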

[5] = tested on: A549 cells; test: Cell proliferation MTT assay, A549; assay type: cell-based; settings: Homo sapiens, A549, 48 h, read-out: IC50, cell growth inhibition
How it was run: as §1

T1 sequence (Q15120 whole entry): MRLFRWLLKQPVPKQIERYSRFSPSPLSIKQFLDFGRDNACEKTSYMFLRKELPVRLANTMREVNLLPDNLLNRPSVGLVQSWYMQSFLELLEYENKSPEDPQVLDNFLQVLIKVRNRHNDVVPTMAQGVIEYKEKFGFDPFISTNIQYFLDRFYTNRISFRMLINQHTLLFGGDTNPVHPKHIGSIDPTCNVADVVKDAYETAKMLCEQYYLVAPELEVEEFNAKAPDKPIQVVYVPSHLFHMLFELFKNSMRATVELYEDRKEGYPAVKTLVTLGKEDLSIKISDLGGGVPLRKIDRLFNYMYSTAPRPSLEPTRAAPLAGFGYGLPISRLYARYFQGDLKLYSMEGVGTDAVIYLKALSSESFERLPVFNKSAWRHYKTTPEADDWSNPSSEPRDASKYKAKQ

A Kd [1] of 5.62 µM was found for `COc1cc(C=O)ccc1O` [Vanillin] in this work.
A Kd [1] of 2.59 µM was found for `CCC(C)(C)C(=O)O[C@H]1C[C@@H](C)C=C2C=C[C@H](C)[C@H](CC[C@@H]3C[C@@H](O)CC(=O)O3)[C@H]21` [Simvastatin, reference compound] in this work.
A Kd [1] of 0.177 µM was found for `CC(C)=CCCC(C)=CC=O` (mixture of isomers) [Citral] in this work.
A Kd [1] of 1.76 µM was found for `C[C@H]1[C@H](C)CC[C@]2(C(=O)O)CC[C@]3(C)C(=CC[C@@H]4[C@@]5(C)CC[C@H](O)C(C)(C)[C@@H]5CC[C@]43C)[C@H]12` [Ursolic acid] in this work.
A Kd [1] of 0.271 µM was found for `COc1cc(CNC(=O)CCCC/C=C/C(C)C)ccc1O` [Capsaicin] in this work.
A Kd [1] of 0.0316 µM was found for `CC1(C)O[C@H]2CC(=O)OC[C@]23[C@H]2CC[C@@]4(C)[C@H](c5ccoc5)OC(=O)[C@H]5O[C@]54[C@]2(C)C(=O)C[C@@H]13` [Limonin] in this work.
In the case of `O=c1oc2c(O)c(O)cc3c(=O)oc4c(O)c(O)cc1c4c23` [Ellagic acid], the Kd [1] is reported as 0.00373 µM, the “ΔS1 (entropy change)” value ([2]; site 1) is reported as “ΔS1 = 9.13 cal mol^−1 deg^−1” and the “ΔS2 (entropy change)” value ([2]; site 2) is reported as “ΔS2 = −927 cal mol^−1 deg^−1”. The “ΔS3 (entropy change)” value ([2]; site 3) was “ΔS3 = −1950 cal mol^−1 deg^−1”, the “ΔS4 (entropy change)” value ([2]; site 4) was “ΔS4 = −2090 cal mol^−1 deg^−1” and the Kd ([2]; Ka1 (association constant), site 1) was 106 µM. The Kd ([2]; Ka2 (association constant), site 2) was 8.47 µM, the Kd ([2]; Ka3 (association constant), site 3) was 25.6 µM and the Kd ([2]; Ka4 (association constant), site 4) was 33.7 µM. For the same compound, the IC50 [3] was roughly 5 µM, the IC50 [4] was 36.7 ± 3.22 µM and the IC50 [5] was 23.4 ± 1.33 µM.
